Calls of active or inactive are those of the source. The calls are words filed in the database; no cut-off is given here.
Tests used:
[1] = target: RAF proto-oncogene serine/threonine-protein kinase (Homo sapiens, UniProt P04049, Y340D/Y341D); test: Inhibition of human recombinant c-Raf Y340D/Y341D mutant (306 to end residues) using inactive MEK1 as substrate incubated for 40 mins in presence of [gamma33P-ATP] by radiometric scintillation counting analysis
[2] = target: T1, Phosphatidylinositol 4,5-bisphosphate 3-kinase catalytic subunit alpha isoform (Homo sapiens, UniProt P42336); test: Inhibition of PI3Kalpha in human Rh30 cells assessed as reduction in rhIGF1-stimulated AKT phosphorylation at Ser473 treated for 1 hr followed by incubation with IGF1 for 10 mins by western blot analysis; format: cell-based; conditions: dose 0.01-1 µM, time 70.0 min
T1 sequence (P42336 whole entry, canonical isoform): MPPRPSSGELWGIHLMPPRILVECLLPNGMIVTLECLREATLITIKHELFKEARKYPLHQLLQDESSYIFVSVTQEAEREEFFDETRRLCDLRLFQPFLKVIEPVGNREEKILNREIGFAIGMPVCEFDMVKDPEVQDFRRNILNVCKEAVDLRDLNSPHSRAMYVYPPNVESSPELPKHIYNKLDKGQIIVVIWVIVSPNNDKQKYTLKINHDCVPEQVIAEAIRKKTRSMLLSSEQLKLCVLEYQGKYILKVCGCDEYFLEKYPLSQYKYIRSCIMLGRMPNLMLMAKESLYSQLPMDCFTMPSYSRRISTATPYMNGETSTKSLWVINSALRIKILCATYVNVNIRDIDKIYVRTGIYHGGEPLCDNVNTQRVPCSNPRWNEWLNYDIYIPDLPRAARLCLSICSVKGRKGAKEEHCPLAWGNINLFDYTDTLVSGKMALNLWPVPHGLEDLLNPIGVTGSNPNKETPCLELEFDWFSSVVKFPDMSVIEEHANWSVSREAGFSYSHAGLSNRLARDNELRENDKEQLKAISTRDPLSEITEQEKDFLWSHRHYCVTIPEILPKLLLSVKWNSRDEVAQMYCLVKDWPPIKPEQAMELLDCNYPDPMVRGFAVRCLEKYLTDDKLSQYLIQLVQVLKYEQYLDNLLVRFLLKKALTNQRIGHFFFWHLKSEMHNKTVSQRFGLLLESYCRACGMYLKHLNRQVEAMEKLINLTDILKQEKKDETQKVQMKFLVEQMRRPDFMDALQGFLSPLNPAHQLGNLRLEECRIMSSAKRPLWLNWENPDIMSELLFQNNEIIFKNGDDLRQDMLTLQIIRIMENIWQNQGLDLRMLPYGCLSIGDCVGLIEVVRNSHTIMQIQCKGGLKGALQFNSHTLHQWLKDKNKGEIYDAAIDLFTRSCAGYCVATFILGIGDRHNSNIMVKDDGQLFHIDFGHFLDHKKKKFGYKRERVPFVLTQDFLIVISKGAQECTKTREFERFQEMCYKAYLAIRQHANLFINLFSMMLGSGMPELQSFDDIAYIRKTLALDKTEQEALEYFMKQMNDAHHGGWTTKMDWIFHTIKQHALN
In short: (§1)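 U87MG or Rh30 cells held 24 h in serum-free medium, exposed to compound for 1 h, then stimulated with 50 ng/ml IGF-I for 10 min. Lysates blotted for Akt, pAkt T308 and pAkt S473.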

[3] = target: T1, Phosphatidylinositol 4,5-bisphosphate 3-kinase catalytic subunit alpha isoform; test: Inhibition of PI3Kalpha in human Rh30 cells assessed as reduction in rhIGF1-stimulated AKT phosphorylation at Thr308 treated for 1 hr followed by incubation with IGF1 for 10 mins by western blot analysis; format: cell-based; conditions: dose 0.01-1 µM, time 70.0 min; in short: as §1
[4] = tested on: BT-474; test: Antiproliferative activity against human BT-474 cells assessed as reduction in cell viability after 72 hrs by sulforhodamine B assay; format: functional, cell-based; conditions: BT-474, 72 h
In short: (§2)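 SRB assay. Exponentially growing cells seeded at 3000–5000/well, compounds added serially diluted after 24 h, cultured 72 h. Cells fixed with 10% TCA, stained with SRB, dye dissolved in 10 mM Tris-HCl, absorbance read at 560 nm. Inhibition = (ODcontrol − ODtreated)/ODcontrol × 100%. IC50 is the mean of at least three independent tests.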

[5] = tested on: MCF7; test: Antiproliferative activity against human MCF7 cells assessed as reduction in cell viability after 72 hrs by sulforhodamine B assay; format: functional, cell-based; conditions: MCF7, 72 h; in short: as §2
[6] = tested on: T47D; test: Antiproliferative activity against human T47D cells assessed as reduction in cell viability after 72 hrs by sulforhodamine B assay; format: functional, cell-based; in short: as §2
[7] = tested on: SK-OV-3; test: Antiproliferative activity against human SK-OV-3 cells assessed as reduction in cell viability after 72 hrs by sulforhodamine B assay; format: functional, cell-based; conditions: SK-OV-3, 72 h; in short: as §2
[8] = tested on: MDA-MB-231; test: Antiproliferative activity against human MDA-MB-231 cells assessed as reduction in cell viability after 72 hrs by sulforhodamine B assay; format: functional, cell-based; conditions: MDA-MB-231, 72 h; in short: as §2
[9] = tested on: Mus musculus; test: In vivo inhibition of PI3Kalpha in BALB/cA nude mouse xenografted with human SK-OV-3 cells assessed as reduction in AKT phosphorylation at Ser473 residue in tumor at 5 mg/kg, po measured after 2 hrs by Western blot analysis; format: functional, organism-based
In short: (§3)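 Nude mice carrying SKOV-3 xenografts of 200 mm³ got a single oral 5 mg/kg dose. Tumors were collected at 0, 2, 4 or 8 h, homogenized, and pAkt S473 probed by Western blot.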

[10] = tested on: SK-OV-3; test: Antitumor activity against human SK-OV-3 cells xenografted in BALB/cA nude mouse assessed as tumor growth at 5 mg/kg, po administered once a day for 21 days and measured twice per week; format: functional; conditions: dose 5 mg/kg/day; time 21 day
In short: (§4)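 Female BALB/cA nude mice, 4–5 weeks old. SKOV-3 xenografts passaged once in vivo, then 1.5 mm³ fragments implanted s.c. in the right flank by trocar. At about 100 mm³ mice were randomized to vehicle or drug given orally once daily. Tumor size and body weight measured twice weekly; V = length × width²/2.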

[11] = tested on: SK-OV-3; test: Antitumor activity against human SK-OV-3 cells xenografted in BALB/cA nude mouse assessed as tumor growth at 10 mg/kg, po administered once a day for 21 days and measured twice per week; format: functional; conditions: dose 10 mg/kg/day; time 21 day; in short: as §4
[12] = Metabolic stability in mouse hepatocytes assessed as half life; format: ADME, cell-based, Hepatocyte
[13] = Metabolic stability in cynomolgus monkey hepatocytes assessed as intrinsic clearance; format: ADME, cell-based, Macaca fascicularis, Hepatocyte; conditions: read-out: CLH
[14] = Metabolic stability in Beagle dog hepatocytes assessed as intrinsic clearance; format: ADME, cell-based, Canis lupus familiaris, Hepatocyte; conditions: read-out: CLH
[15] = Tmax in rat at 10 mg/kg, po; format: ADME, organism-based; conditions: in vivo
In short: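 Male rats were dosed orally at 10 mg/kg, with a parallel i.v. arm at 5 mg/kg. Plasma PK parameters were derived, including Cmax, Tmax, T1/2 and AUC0-∞, with oral bioavailability (F) reported against the i.v. arm.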

[16] = Half life in rat at 10 mg/kg, po; format: ADME, organism-based; conditions: in vivo
In short: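 Male rats given 10 mg/kg p.o.; Cmax and terminal half-life taken from the plasma concentration–time profile.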

[17] = AUC (0 to infinity) in rat at 10 mg/kg, po; format: ADME, organism-based; parameters: route oral, time infinity, dose 10 mg/kg; conditions: in vivo
In short: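 Male rats dosed orally at 10 mg/kg; plasma exposure followed to give AUC0-∞ (i.v. arm at 5 mg/kg run alongside).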

[18] = target: T1, Phosphatidylinositol 4,5-bisphosphate 3-kinase catalytic subunit alpha isoform; test: Inhibition of PI3Kalpha (unknown origin) transfected in human Rh30 cells assessed as reduction in AKT phosphorylation at Thr308 residue at 14 nM by western blot analysis; format: cell-based
In short: (§5)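 Rh30 cells ectopically expressing membrane-anchored, N-terminally myristoylated, constitutively active p110α, β, γ or δ. Akt phosphorylation assessed by Western blot; lysates made in RIPA buffer, equal protein heated at 95 °C for 10 min in SDS loading buffer.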

[19] = target: Phosphatidylinositol 4,5-bisphosphate 3-kinase catalytic subunit beta isoform (Homo sapiens) (UniProt P42338); test: Inhibition of PI3Kbeta (unknown origin) transfected in human Rh30 cells assessed as reduction in AKT phosphorylation at Thr308 residue at 10XIC50 by western blot analysis; format: cell-based; in short: as §5
Sequence of Phosphatidylinositol 4,5-bisphosphate 3-kinase catalytic subunit beta isoform (Homo sapiens) (P42338 whole entry, looked up, canonical isoform): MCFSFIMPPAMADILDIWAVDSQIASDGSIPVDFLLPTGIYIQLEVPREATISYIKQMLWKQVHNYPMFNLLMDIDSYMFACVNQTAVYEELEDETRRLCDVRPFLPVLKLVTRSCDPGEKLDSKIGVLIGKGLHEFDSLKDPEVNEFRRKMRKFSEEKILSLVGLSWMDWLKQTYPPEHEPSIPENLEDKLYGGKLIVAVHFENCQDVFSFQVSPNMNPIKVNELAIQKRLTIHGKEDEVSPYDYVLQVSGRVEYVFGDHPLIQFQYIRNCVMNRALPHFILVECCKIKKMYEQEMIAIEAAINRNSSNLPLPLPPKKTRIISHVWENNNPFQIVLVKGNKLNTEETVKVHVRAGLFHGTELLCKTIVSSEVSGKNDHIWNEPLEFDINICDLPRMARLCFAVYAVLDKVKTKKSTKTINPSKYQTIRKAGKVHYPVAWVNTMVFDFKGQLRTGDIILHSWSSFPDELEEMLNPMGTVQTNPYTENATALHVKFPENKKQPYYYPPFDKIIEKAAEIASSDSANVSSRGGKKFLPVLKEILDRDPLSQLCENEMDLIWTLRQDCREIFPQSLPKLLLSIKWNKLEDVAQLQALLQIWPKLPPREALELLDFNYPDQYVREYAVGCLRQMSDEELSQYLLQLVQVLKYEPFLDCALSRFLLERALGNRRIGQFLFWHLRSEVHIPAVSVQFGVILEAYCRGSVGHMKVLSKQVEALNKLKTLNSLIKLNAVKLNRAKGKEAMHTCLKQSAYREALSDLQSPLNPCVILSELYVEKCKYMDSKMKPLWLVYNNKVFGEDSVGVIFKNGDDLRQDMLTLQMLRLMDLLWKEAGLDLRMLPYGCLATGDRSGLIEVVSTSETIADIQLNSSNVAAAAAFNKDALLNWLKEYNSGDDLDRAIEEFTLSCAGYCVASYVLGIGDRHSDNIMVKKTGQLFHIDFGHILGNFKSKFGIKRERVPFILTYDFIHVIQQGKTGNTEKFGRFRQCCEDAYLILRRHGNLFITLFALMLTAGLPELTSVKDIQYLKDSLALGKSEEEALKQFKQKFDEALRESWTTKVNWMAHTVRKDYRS

[20] = target: Phosphatidylinositol 4,5-bisphosphate 3-kinase catalytic subunit gamma isoform (Homo sapiens) (UniProt P48736); test: Inhibition of PI3Kgamma (unknown origin) transfected in human Rh30 cells assessed as reduction in AKT phosphorylation at Thr308 residue at 10XIC50 by western blot analysis; format: cell-based; in short: as §5
Sequence of Phosphatidylinositol 4,5-bisphosphate 3-kinase catalytic subunit gamma isoform (Homo sapiens) (P48736 whole entry, looked up, canonical isoform): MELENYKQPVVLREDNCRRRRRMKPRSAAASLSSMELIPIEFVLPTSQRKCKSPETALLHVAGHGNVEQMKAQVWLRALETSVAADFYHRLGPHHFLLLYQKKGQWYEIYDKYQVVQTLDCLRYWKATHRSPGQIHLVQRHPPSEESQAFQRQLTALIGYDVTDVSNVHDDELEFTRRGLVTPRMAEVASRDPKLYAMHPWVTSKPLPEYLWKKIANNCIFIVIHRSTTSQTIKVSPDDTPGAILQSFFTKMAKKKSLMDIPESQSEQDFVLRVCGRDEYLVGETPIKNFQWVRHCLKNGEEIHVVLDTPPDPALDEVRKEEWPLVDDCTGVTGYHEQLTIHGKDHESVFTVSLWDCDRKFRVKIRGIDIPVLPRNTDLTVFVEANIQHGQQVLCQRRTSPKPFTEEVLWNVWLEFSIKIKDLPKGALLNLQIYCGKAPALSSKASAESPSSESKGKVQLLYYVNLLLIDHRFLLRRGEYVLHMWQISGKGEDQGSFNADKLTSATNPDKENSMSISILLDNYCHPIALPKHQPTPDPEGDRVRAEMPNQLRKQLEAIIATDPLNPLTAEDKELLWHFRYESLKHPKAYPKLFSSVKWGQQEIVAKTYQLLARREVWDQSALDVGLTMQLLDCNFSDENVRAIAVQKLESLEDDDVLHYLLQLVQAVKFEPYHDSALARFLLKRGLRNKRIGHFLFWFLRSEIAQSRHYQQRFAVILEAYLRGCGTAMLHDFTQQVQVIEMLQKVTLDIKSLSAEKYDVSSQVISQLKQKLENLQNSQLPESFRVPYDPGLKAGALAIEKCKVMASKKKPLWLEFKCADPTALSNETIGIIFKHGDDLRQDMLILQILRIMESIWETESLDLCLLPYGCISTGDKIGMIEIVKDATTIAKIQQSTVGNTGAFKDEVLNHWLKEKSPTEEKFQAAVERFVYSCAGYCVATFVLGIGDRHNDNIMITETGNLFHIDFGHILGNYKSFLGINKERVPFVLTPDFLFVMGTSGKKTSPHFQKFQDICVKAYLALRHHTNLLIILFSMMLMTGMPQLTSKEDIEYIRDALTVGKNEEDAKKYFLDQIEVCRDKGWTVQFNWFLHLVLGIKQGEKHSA

[21] = target: Phosphatidylinositol 4,5-bisphosphate 3-kinase catalytic subunit delta isoform (Homo sapiens) (UniProt O00329); test: Inhibition of PI3Kdelta (unknown origin) transfected in human Rh30 cells assessed as reduction in AKT phosphorylation at Thr308 residue at 10XIC50 by western blot analysis; format: cell-based; in short: as §5
Sequence of Phosphatidylinositol 4,5-bisphosphate 3-kinase catalytic subunit delta isoform (Homo sapiens) (O00329 whole entry, canonical isoform): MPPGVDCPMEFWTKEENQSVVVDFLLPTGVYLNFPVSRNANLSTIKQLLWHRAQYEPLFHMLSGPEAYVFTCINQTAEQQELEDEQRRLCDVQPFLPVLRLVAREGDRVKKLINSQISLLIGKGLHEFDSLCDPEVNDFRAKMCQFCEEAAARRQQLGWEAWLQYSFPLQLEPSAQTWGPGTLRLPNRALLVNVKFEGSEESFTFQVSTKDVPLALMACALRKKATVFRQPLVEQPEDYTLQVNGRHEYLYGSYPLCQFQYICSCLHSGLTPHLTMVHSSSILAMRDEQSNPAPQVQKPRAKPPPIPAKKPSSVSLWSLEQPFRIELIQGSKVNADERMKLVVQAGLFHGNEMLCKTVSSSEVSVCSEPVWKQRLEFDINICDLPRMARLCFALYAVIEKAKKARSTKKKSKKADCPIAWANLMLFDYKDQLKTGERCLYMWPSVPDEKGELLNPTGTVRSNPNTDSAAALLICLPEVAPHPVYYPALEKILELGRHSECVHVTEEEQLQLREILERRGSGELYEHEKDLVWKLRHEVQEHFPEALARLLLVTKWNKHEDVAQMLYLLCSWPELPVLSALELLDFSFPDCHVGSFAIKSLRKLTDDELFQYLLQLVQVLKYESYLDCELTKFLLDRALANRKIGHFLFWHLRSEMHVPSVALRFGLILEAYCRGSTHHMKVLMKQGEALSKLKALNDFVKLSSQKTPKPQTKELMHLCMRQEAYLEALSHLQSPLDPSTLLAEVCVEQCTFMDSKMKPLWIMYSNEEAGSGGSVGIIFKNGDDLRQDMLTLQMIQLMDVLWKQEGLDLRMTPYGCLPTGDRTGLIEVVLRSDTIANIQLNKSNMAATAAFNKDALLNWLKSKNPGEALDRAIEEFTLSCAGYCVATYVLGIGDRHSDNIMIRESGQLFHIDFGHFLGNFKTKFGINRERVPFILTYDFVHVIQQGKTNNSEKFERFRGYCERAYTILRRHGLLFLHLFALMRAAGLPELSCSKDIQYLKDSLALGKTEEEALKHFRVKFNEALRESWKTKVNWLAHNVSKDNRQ

[22] = tested on: LoVo; test: Antiproliferative activity against human LoVo cells assessed as reduction in cell viability after 72 hrs by sulforhodamine B assay; format: functional, cell-based; in short: as §2
[23] = tested on: Mus musculus; test: In vivo inhibition of PI3Kalpha in BALB/cA nude mouse xenografted with human SK-OV-3 cells assessed as reduction in AKT phosphorylation at Ser473 residue in tumor at 5 mg/kg, po measured after 4 to 8 hrs by Western blot analysis; format: functional, organism-based; conditions: time 4-8 hrs; in short: as §3
[24] = species: Homo sapiens; test: Selectivity index, ratio of IC50 for human PI3K p110beta/p85alpha to IC50 for human PI3Kalpha by HTRF assay
In short: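 The PI3K isoforms were assayed with an HTRF kit. Each enzyme was incubated in assay buffer containing 10 μM PIP2, and the reaction was started with ATP and run 30 min at room temperature. Stop solution and detection mix were then added and light emission was read. IC50 values were averages of at least 3 separate determinations, and each index is the ratio of IC50 values.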

[25] = Inhibition of human PI3K p110alpha E545K mutant/p85alpha using PIP2 as substrate incubated for 30 mins in presence of ATP by HTRF assay

Sequence of RAF proto-oncogene serine/threonine-protein kinase (P04049 whole entry Y340D/Y341D, canonical isoform): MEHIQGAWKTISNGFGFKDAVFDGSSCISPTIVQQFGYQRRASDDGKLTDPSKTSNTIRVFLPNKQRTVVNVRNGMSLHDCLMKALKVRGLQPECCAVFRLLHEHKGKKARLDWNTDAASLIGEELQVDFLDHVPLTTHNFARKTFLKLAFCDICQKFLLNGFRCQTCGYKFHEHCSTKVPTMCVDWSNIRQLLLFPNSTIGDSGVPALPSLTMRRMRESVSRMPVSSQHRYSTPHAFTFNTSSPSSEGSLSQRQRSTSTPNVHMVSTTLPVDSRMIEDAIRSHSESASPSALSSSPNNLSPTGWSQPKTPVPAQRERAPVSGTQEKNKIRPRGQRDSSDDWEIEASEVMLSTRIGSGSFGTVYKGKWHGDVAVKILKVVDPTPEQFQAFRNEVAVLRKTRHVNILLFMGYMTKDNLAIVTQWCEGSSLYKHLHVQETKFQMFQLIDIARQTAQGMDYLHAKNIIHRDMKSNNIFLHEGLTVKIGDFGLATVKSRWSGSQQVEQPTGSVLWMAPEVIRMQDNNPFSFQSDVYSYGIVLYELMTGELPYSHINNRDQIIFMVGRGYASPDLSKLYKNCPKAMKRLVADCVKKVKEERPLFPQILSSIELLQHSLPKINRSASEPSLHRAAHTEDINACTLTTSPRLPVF

IC50 [1]: 1000 nM | inhibition [2]: Dose-dependent effect | inhibition [3]: Dose-dependent effect | IC50 [4]: < 1000 nM | IC50 [5]: < 1000 nM | IC50 [6]: < 1000 nM | IC50 [7]: < 1000 nM | IC50 [8]: < 1000 nM | half-life [12]: 1.56 h | CLint scaled [13]: 29 mL/min/kg | CLint scaled [14]: 39.5 mL/min/kg | Tmax [15]: 0.875 h | half-life [16]: 1.49 h | AUC(0-inf) [17]: 2750 ng·h/mL | inhibition [18]: Active | inhibition [19]: Active | inhibition [20]: Active | inhibition [21]: Active | IC50 [22]: < 1000 nM | Ratio IC50 [24]: 101 | IC50 [25]: 17.1 nM
SMILES: COC(=O)Nc1cc(C(F)(F)F)c(-c2nc(N3CCOCC3)c3cc(CN4CCN(S(C)(=O)=O)CC4)cn3n2)cn1 [RISOVALISIB]
inhibition [9]: Active | Activity [10]: 67.4% | Activity [11]: 48.1% | inhibition [23]: inactive
